Here are results for 3 compounds from PMC6008213 (Biochemistry, 2018).

Each structure is given as a SMILES string. Substitutions are numbered along the chain they refer to.

The target in experiment [1] is TG2. Particulars: reported value; cited from earlier work.
Experiment [2] has as its target T1, human TG2 (Homo sapiens, UniProt P21980).
T1 sequence (P21980 1-687): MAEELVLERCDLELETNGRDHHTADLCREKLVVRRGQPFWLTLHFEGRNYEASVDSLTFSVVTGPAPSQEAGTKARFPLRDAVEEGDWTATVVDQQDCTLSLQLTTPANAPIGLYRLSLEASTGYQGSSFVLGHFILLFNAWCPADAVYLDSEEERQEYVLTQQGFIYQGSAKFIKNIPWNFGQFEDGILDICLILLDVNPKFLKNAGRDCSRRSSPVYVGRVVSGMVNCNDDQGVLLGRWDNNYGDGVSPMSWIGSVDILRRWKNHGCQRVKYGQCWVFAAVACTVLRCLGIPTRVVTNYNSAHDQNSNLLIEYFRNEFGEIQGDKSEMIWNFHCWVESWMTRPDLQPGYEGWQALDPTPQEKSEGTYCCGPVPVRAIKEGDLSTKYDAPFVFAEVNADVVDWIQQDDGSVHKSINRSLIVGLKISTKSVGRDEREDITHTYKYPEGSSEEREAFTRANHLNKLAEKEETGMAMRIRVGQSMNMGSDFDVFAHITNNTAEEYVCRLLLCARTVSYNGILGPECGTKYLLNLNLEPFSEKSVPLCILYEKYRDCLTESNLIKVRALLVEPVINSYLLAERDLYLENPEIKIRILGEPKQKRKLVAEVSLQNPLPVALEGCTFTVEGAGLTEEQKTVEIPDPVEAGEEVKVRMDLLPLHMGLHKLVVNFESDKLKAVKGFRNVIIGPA
As to the kind of experiment: TG2 deamidation activity assay. Type of experiment: biochemical. Particulars: for kinh/Ki (bimolecular rate constant for TG2 oxidation): deamidation activity assay, 50 mM Tris, 1 mM EDTA, TG2 10 μM. In short, it runs like this:
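Human TG2 was expressed in and purified from E. coli and held at 10 μM in 50 mM Tris, 1 mM EDTA, pH 7.6, 22 °C, with disulfide oxidant. Aliquots taken at 2.5–120 min were diluted 10-fold into assay buffer. Deamidation activity was read relative to oxidant-free enzyme, in three technical replicates. Single-exponential fits gave k′. kinh/Ki came from the slope of k′ versus [I0], and Ki from fitting k′ versus [I0].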

Experiment [3] has as its target T1, human TG2. Nature of the experiment: TG2 transamidation activity assay. Type of experiment: biochemical. The gist of the method: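 Transamidation was measured with TG2 immobilized on fibronectin, in 50 mM Tris, 1 mM EDTA, pH 7.6, 22 °C. After timed exposure to oxidant, activity was read relative to untreated enzyme. Single-exponential fits gave k′. Ki and kinh/Ki came from the dependence of k′ on inhibitor concentration.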

Experiment [4] deals with T2, C230S mutant of human TG2 (Homo sapiens, UniProt P21980, C230S).
T2 sequence (P21980 1-687 C230S): T1 sequence (P21980 1-687) with C230S
Nature of the experiment: Deamidation activity of the C230S mutant of TG2 after cystamine treatment. The class given is biochemical. To be noted: 10-fold molar excess of cystamine, 30 min; pH 7.6, 22 °C.

For `O=C(NC[C@@H]1CC(Br)=NO1)[C@@H]1CCCN1C(=O)OCc1cnc2ccccc2c1` [ERW1041E], in experiment [1], the kinh/Ki is 267 M⁻¹ s⁻¹.
As for `NCCSSCCN` [cystamine], the Ki (in general, a dissociation constant, usually derived from enzyme kinetics or from competition with a known ligand) was over 600 µM in experiment [2] and over 100 µM in experiment [3]. Further, the “inactivation of WT TG2 (deamidation activity)” value in experiment [2] (10-fold molar excess of cystamine, 30 min, pH 7.6, 22 °C) is “completely inactivated”. Moreover, the “kinh/Ki (bimolecular rate constant for TG2 oxidation)” value in experiment [2] (pH 7.6, 22 °C) amounted to 20 M⁻¹ s⁻¹; in experiment [3] (transamidation activity assay, 50 mM Tris, 1 mM EDTA, pH 7.6, 22 °C (disulfiram: TG2 50 nM, disulfiram 10 μM, 2.5% DMSO)), 28.3 M⁻¹ s⁻¹. Further, the “retained deamidation activity of C230S mutant” value in experiment [4] is over 85%.
As to `N[C@@H](CSSC[C@H](N)C(=O)O)C(=O)O` [cystine], the “kinh/Ki (bimolecular rate constant for TG2 oxidation)” value in experiment [2] (pH 7.6, 22 °C) turned out to be 4.83 M⁻¹ s⁻¹.
